Screening data from PubChem BioAssay.
Most compounds without a hit are left out; they make up all but 3.3% or so of the library.
SENP8 block-1: SENP8 protease inhibitors, primary screen, biochemical, luminescence | Sentrin-specific protease 8 (Homo sapiens), Q96LD8 | purified SENP8, Z-RLRGG-aminoluciferin cleavage | inhibition, % at 10 µM | 330,000 tested, 1.2% active; in the data active = inhibition above about 50%
SENP8 block-2: human SENP8 protease inhibitors, primary screen, biochemical, fluorescence, Nedd8 protein substrate, uHTS | Sentrin-specific protease 8 (Homo sapiens), Q96LD8 | recombinant SENP8 | inhibition, % at 20 µM | 360,000 tested, 0.64% active | AID 602440, 2012; in the data active = inhibition mostly above about 40%, no sharp cut-off; inactive = mostly below about 27%
SENP6 block: SENP6 protease inhibitors, primary screen, biochemical, luminescence, uHTS | Sentrin-specific protease 6 (Homo sapiens), Q9GZR1 | Recombinant SENP6 catalytic domain, aminoluciferin luminescence | inhibition, % at 10 µM | 330,000 tested, 1.8% active | AID 2599, 2010;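 active = inhibition above about 50% at the single tested dose, limit read from the data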
Target sequence (Q9GZR1 628-1112 limits assumed): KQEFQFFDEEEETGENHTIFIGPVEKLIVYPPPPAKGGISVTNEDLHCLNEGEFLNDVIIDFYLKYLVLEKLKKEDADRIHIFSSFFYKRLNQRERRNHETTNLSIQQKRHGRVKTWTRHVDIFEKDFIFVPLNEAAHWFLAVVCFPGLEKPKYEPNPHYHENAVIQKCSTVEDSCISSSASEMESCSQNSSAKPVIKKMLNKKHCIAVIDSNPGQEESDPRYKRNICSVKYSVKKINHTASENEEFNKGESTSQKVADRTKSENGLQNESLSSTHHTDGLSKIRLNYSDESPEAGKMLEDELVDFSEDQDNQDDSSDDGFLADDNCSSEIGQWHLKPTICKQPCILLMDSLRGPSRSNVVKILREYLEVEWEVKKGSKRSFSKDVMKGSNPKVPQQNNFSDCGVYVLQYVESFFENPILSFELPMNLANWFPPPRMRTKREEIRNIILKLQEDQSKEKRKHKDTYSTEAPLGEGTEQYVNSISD
SENP1 inh: human SENP1 catalytic domain inhibitors, primary screen, biochemical, FRET, uHTS; Sentrin-specific protease 1 (Homo sapiens), Q9P0U3; recombinant SENP1 catalytic domain, CyPet-SUMO1-YPet FRET cleavage; inhibition, % at 10 µM; 360,000 tested, 0.21% active; AID 624204, 2012;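 active = inhibition at least 30% at 10 µM, raw YFP signal under a set limit, fluorescence ratio 0.5 to 1.5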
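Assay system – human recombinant His6-tagged SENP1 catalytic domain enzyme · Input – SENP1 enzyme, 20 pM final · Buffer or medium – Tris pH 8 buffer plus EDTA, NaCl, BME, BSA, NP40, catalase · Schedule – 50 min reaction at room temperature · Technique – FRET read of cyan and yellow fluorescence · Control set – no-enzyme wells low, DMSO-plus-enzyme wells high control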
NRP1-CendR mod: modulators of CendR peptide binding to NRP-1, primary screen, biochemical, fluorescence polarization, uHTS | Neuropilin-1 (Homo sapiens), O14786 | FAM-RPARPAR peptide binding to NRP-1 | inhibition, % at 25 µM | 360,000 tested, 0.85% active;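 active = inhibition or corrected inhibition above about 18%, plus a signal ratio from 0.5 to 1.5, limit read from the data, passing the limit was not always enough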
SENP7 block: SENP7 protease inhibitors, primary screen, biochemical, luminescence, uHTS. 330,000 tested, 1.5% active. inhibition, % at 5 µM. Sentrin-specific protease 7 (Homo sapiens), Q9BQF6. recombinant SENP7, Z-RLRGG-aminoluciferin luminescence, 40 min;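 active = inhibition above about 50% at the single test dose, limit read from the data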
A number is an active result; n = inactive; x = no result given.

SMILES	SENP8 block-1	SENP8 block-2	SENP6 block	SENP1 inh	NRP1-CendR mod	SENP7 block
Cc1ccc(-c2cccc(C3CC=CC4C3C(=O)N(Cc3ccccc3)C4c3cc(C)ccc3F)c2)cc1 (stereo unspecified)	n	n	n	n	30.0	n
CCC(C)[C@H]1COCCS(=O)(=O)N1Cc1ccccc1F (stereo partly specified)	n	n	n	n	n	n
CC(C)c1ccc(NC(=O)CN(C)C2=NS(=O)(=O)c3ccccc32)cc1	x	n	x	n	n	x
CN(C)S(=O)(=O)c1ccc(C(=O)Nc2nc3ccccc3[nH]2)cc1	n	n	n	n	n	n
COc1cc(OC)cc(C(=O)Nc2nc3ccccc3[nH]2)c1	n	n	n	n	n	n
CCCNC(=O)C1(C)CCN(C(=O)c2ccc3c(c2)CCO3)C1 (stereo unspecified)	x	n	x	n	n	x
O=C(NCc1ccccc1)c1nc[nH]c1C(=O)N1CCN(c2ccccc2)CC1	n	n	n	n	30.1	n
CC1CCN(c2cc(N3CCC(C)CC3)c([N+](=O)[O-])cc2/C=C(\C#N)c2nn(-c3ccccc3)c(N)c2C#N)CC1	n	60	n	n	n	n
COc1cc(/C=N/NS(=O)(=O)c2ccc(C)c([N+](=O)[O-])c2)cc([N+](=O)[O-])c1O	n	41.4	n	n	n	n
O=S1(=O)CCOCCCN1Cc1ccc(Cl)cc1	n	n	n	n	24.5	n
COc1ccc(NC(=S)Nn2cnnc2)c(OC)c1	n	n	n	n	44	n
N#C/C(=C\c1ccccc1)C(=O)OCC(=O)N1CCCC1	n	n	n	n	23.7	n
CCCCCc1c(-c2cccc(Cl)c2)ncn1CCc1ccccc1OC	x	n	x	n	23	x
COc1ccccc1CCNC(=O)C1CC(=O)N(c2ccccc2F)C1 (stereo unspecified)	x	n	x	n	n	x
COc1ccc(/C=C2\SC(=O)NC2=S)cc1OC	n	n	n	32	n	n
O=C(N/N=C/c1cc(Cl)cc(Cl)c1O)c1ccncc1	n	n	n	n	n	n
COc1ccc([C@H]2[C@H]3C=CC[C@@H](C)[C@@H]3C(=O)N2Cc2ccccc2)cc1Cl	n	n	n	n	27.8	n
COc1ccc2c(c1)CCc1sc(NC(=O)c3ccco3)nc1-2	n	n	n	n	n	n
CSc1nc(=O)[nH]nc1Sc1ccccc1	x	n	x	n	n	x
CCOC(=O)Cc1csc(NC(=O)c2cc3c(s2)CCCC3)n1	n	n	n	n	n	n
COCc1nnc(NC(=O)C(C)C)s1	n	n	n	n	25.7	n
Cc1csc(SCC(=O)Nc2cccc(S(=O)(=O)N3CCCC3)c2)n1	n	n	n	n	26	n
O=C1c2cc(Cl)ccc2OC2(CCNCC2)C12CC(c1ccc(Cl)cc1)=NO2 (stereo unspecified)	n	n	n	n	24.7	n
CC1(C)CC(N=C2C([N+](=O)[O-])=CC=C3C2=NC2(CCCCC2)N3O)CC(C)(C)N1	n	49.5	n	n	n	n
C[C@@H]1CN([C@@H](C)CO)C(=O)CCCn2nncc2CO[C@H]1CN(C)S(=O)(=O)c1cccc(F)c1	x	n	x	n	n	x
SMILES	SENP8 block-1	SENP8 block-2	SENP6 block	SENP1 inh	NRP1-CendR mod	SENP7 block
CN(Cc1ccccc1)C(=O)c1[nH]cnc1C(=O)NCc1ccc(CNC(=O)OC(C)(C)C)cc1	n	n	n	n	30.1	n
O=C(OCc1cc2ccccc2[nH]c1=O)c1ccccc1	n	n	n	n	n	n
O=C(Nc1ccc2c(c1)OCO2)O[C@@H]1C[C@H]2CCC(=O)N3CC[C@@H](C1)[C@@H]23	n	n	n	n	20.6	n
NC(=O)C1CCN(C2=C(NS(=O)(=O)c3ccc(Br)cc3)C(=O)c3ccccc3C2=O)CC1	n	41.0	n	n	n	n
Cc1nc2c(OCCC3CCCCC3)cccn2c1N(C)C(=O)CCC1CCCC1	x	n	x	n	26.4	x
Cc1ccc(S(=O)(=O)N(C)c2ccc(C(=O)NCCc3ccccc3)cc2)cc1	n	n	n	n	n	n
COc1ccc2c(c1)Cc1c-2cc(Br)c(N)c1Br	x	n	x	n	n	x
O=c1c(N=Nc2ccccc2)c[nH]n1-c1ccccc1	x	54.0	x	n	n	x
O=S1(=O)CCOC[C@H](Cc2ccccc2)N1Cc1ccc(Cl)cc1	n	n	n	n	29.2	n
Cc1noc(C)c1C(=O)Nc1nc2ccccc2s1	94	n	97	n	n	98
O=c1c2cc(O)c(O)cc2oc2cc(O)c(C3OC(CO)C(O)C(O)C3O)c(O)c12 (stereo unspecified)	n	n	n	37	n	n
O=C(c1cc(-c2ccc(Cl)cc2Cl)on1)N1CCN(C(=O)c2ccco2)CC1	n	n	n	n	n	n
CCOC(=O)C(NC(=O)CC(C)C)(Nc1sc(C)c(CC)c1C#N)C(F)(F)F (stereo unspecified)	n	n	n	n	24	n
O=C(CSc1nnc(-c2cccs2)o1)OC1CCCCC1	n	n	n	n	33.7	n
COc1ccc(CCN2C(=O)CSCC2(C)C(=O)Nc2ccc3c(c2)OCCO3)cc1OC (stereo unspecified)	x	n	x	n	n	x
CC(=O)[C@H]1[C@@H]2C(=O)N(c3cccc(Cl)c3)C(=O)[C@@H]2[C@H]2c3ccccc3C=CN21	n	n	52.8	n	n	n
O=C(Cn1c(=S)[nH]c2ccccc21)c1ccccc1	n	n	n	n	33	n
Cc1ccc2cc(CN(CCCN(C)C)C(=O)NCc3ccccc3)c(=O)[nH]c2c1C	n	n	n	n	38	n
COc1ccc(NC(C)c2cc(Cl)ccc2O)cc1 (stereo unspecified)	n	47.0	n	n	n	n
CC(=O)N1CCC(C(=O)N2CCN(S(=O)(=O)c3cccs3)CC2)CC1	n	n	n	n	37	n
O=C(Nc1ncc([N+](=O)[O-])s1)c1cccc([N+](=O)[O-])c1	97	n	96	n	n	101
CCOc1ccccc1-c1ccc(C(=O)NCc2ccccc2)o1	n	n	n	n	27.3	n
